Activity calls are given as the source filed them. No cut-off for these calls is given here.
Experiments:
[1] = test system: Tyrosine-protein kinase ABL1 (Homo sapiens), P00519 [H396P]; test: Inhibition of ABL1 H396P mutant (unknown origin) assessed as remaining activity at 1 uM by Kinome scan method relative to control
Method in brief: (§1)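 Active-site-dependent competition-binding (KINOMEscan) panel of 468 kinases, test compound at 1 μM (from a 10 mM DMSO stock). Read-out is ctrl% = (test signal − positive control signal)/(negative control signal − positive control signal) × 100. DMSO is the negative control (100%) and a control compound is the positive control (0%). Lower ctrl% means tighter binding.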

[2] = biological target: Cyclin-dependent kinase-like 1 (Homo sapiens) (UniProt Q00532); test: Inhibition of CDKL1 (unknown origin) assessed as remaining activity at 1 uM by Kinome scan method relative to control
Method in brief: (§2)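 Active-site-dependent competition-binding profiling (KINOMEscan) at 1 μM against a 468-kinase panel; compound supplied from a 10 mM DMSO stock. Read-out is ctrl% = (test signal − positive control signal)/(negative control signal − positive control signal) × 100. DMSO is the negative control (100%) and a control compound the positive control (0%). Lower ctrl% means tighter binding.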

[3] = biological target: Serine/threonine-protein kinase haspin (Homo sapiens) (UniProt Q8TF76); test: Inhibition of HASPIN (unknown origin) assessed as remaining activity at 1 uM by Kinome scan method relative to control
Mus musculus [4] = test: Anti-colitis activity against DSS-induced mouse assessed as cancerous phenotype at 1 mg/kg, ip administrated daily for 1 week; format: functional, organism-based; settings: Colon, time 1.0 weeks
Method in brief: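 DSS given orally for 7 days. Mice received 1 mg/kg intraperitoneally daily for 1 week. Animals were followed for more than 10 months for cancerous phenotypes.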

[5] = biological target: Hormonally up-regulated neu tumor-associated kinase (Homo sapiens) (UniProt P57058); test: Inhibition of HUNK (unknown origin) assessed as remaining activity at 1 uM by Kinome scan method relative to control
HepG2 [6] = test: Induction of apoptosis in human HepG2 cells assessed as early apoptosis cells at 3 uM by annexinV staining (Rvb =4.16 %); format: functional
[7] = biological target: SNF-related serine/threonine-protein kinase (Homo sapiens) (UniProt Q9NRH2); test: Inhibition of SNRK (unknown origin) assessed as remaining activity at 1 uM by Kinome scan method relative to control
[8] = test system: Tyrosine-protein kinase ABL1 (Homo sapiens), P00519 [H396P]; test: Inhibition of phosphorylated ABL1 H396P mutant (unknown origin) assessed as remaining activity at 1 uM by Kinome scan method relative to control
[9] = biological target: Serine/threonine-protein kinase 35 (Homo sapiens) (UniProt Q8TDR2); test: Inhibition of STK35 (unknown origin) assessed as remaining activity at 1 uM by Kinome scan method relative to control
[10] = biological target: Muscle, skeletal receptor tyrosine-protein kinase (Homo sapiens) (UniProt O15146); test: Inhibition of MUSK (unknown origin) assessed as remaining activity at 1 uM by Kinome scan method relative to control
[11] = biological target: Activin receptor type-2B (Homo sapiens) (UniProt Q13705); test: Inhibition of ACVR2B (unknown origin) assessed as remaining activity at 1 uM by Kinome scan method relative to control; method in brief: as §1
HepG2 [12] = test: Induction of apoptosis in human HepG2 cells overexpressing MST2 assessed as late apoptosis cells at 3 uM by annexinV staining (Rvb =2.01 %); format: functional
[13] = biological target: Mitogen-activated protein kinase 8 (Homo sapiens) (UniProt P45983); test: Inhibition of JNK1 (unknown origin) assessed as remaining activity at 1 uM by Kinome scan method relative to control
[14] = Toxicity in APAP induced liver injury in mouse assessed as cancer cell growth at 1 mg/kg, ip administered for > 10 months; format: organism-based; settings: in vivo, 7300 h
[15] = biological target: Serine/threonine-protein kinase 3 (Homo sapiens, UniProt Q13188, Y101F)
[16] = biological target: Activin receptor type-1-like (Homo sapiens) (UniProt P37023); test: Inhibition of ACVRL1 (unknown origin) assessed as remaining activity at 1 uM by Kinome scan method relative to control; method in brief: as §1
[17] = biological target: Cyclin-dependent kinase 13 (Homo sapiens) (UniProt Q14004); test: Inhibition of CDC2L5 (unknown origin) assessed as remaining activity at 1 uM by Kinome scan method relative to control; method in brief: as §2
[18] = biological target: Serine/threonine-protein kinase tousled-like 2 (Homo sapiens) (UniProt Q86UE8); test: Inhibition of TLK2 (unknown origin) assessed as remaining activity at 1 uM by Kinome scan method relative to control
Mus musculus [19] = test: Protection against APAP induced liver injury in mouse assessed as continual expansion of centrilobular necrotic lesions at 1 mg/kg, ip administered at 2.5 hrs by TUNEL staining; format: functional, organism-based
[20] = test system: Mast/stem cell growth factor receptor Kit (Homo sapiens), P10721 [V559D,T670I]; test: Inhibition of KIT V559D/T670I mutant (unknown origin) assessed as remaining activity at 1 uM by Kinome scan method relative to control
Mus musculus [21] = test: Protection against APAP induced liver injury in mouse assessed as decrease in mortality rate at 1 mg/kg, ip administered at 2.5 hrs in the presence of NAC; format: functional, organism-based
[22] = biological target: Calcium/calmodulin-dependent protein kinase type 1 (Homo sapiens) (UniProt Q14012); test: Inhibition of CAMK1 (unknown origin) assessed as remaining activity at 1 uM by Kinome scan method relative to control
Method in brief: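 KINOMEscan active-site-dependent competition-binding panel of 468 kinases, compound at 1 μM from a DMSO stock. Result reported as ctrl% = (test signal − positive control signal)/(negative control signal − positive control signal) × 100. The negative control is DMSO (100%) and the positive control is a control compound (0%). Lower ctrl% means tighter binding.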

[23] = biological target: Serine/threonine-protein kinase ULK1 (Homo sapiens) (UniProt O75385); test: Inhibition of ULK1 (unknown origin) assessed as remaining activity at 1 uM by Kinome scan method relative to control
[24] = test system: Proto-oncogene tyrosine-protein kinase receptor Ret (Homo sapiens), P07949 [M918T]; test: Inhibition of RET M918T (unknown origin) assessed as remaining activity at 1 uM by Kinome scan method relative to control
[25] = biological target: Serine/threonine-protein kinase 25 (Homo sapiens) (UniProt O00506); test: Inhibition of YSK1 (unknown origin) assessed as remaining activity at 1 uM by Kinome scan method relative to control
Mus musculus [26] = test: Protection against APAP induced liver injury in mouse assessed as increase in survival rate at 1 mg/kg, ip administered at 2.5 hrs in the presence of NAC […]; format: functional
Method in brief: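 Wild-type mice given oral APAP 400 mg/kg, then i.p. vehicle, NAC 250 mg/kg, 1 mg/kg test agent, or NAC plus test agent at 1.5 or 2.5 h. Mortality was tracked with n = 10–11 per group, Mantel-Cox test. Separately, TUNEL was done on liver after 200 mg/kg APAP with treatment at 2.5 h.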

[27] = test system: Tyrosine-protein kinase ABL1 (Homo sapiens), P00519 [E255K]; test: Inhibition of phosphorylated ABL1 E255K mutant (unknown origin) assessed as remaining activity at 1 uM by Kinome scan method relative to control

Chain of Cyclin-dependent kinase 13 (Homo sapiens) (Q14004 whole entry, looked up): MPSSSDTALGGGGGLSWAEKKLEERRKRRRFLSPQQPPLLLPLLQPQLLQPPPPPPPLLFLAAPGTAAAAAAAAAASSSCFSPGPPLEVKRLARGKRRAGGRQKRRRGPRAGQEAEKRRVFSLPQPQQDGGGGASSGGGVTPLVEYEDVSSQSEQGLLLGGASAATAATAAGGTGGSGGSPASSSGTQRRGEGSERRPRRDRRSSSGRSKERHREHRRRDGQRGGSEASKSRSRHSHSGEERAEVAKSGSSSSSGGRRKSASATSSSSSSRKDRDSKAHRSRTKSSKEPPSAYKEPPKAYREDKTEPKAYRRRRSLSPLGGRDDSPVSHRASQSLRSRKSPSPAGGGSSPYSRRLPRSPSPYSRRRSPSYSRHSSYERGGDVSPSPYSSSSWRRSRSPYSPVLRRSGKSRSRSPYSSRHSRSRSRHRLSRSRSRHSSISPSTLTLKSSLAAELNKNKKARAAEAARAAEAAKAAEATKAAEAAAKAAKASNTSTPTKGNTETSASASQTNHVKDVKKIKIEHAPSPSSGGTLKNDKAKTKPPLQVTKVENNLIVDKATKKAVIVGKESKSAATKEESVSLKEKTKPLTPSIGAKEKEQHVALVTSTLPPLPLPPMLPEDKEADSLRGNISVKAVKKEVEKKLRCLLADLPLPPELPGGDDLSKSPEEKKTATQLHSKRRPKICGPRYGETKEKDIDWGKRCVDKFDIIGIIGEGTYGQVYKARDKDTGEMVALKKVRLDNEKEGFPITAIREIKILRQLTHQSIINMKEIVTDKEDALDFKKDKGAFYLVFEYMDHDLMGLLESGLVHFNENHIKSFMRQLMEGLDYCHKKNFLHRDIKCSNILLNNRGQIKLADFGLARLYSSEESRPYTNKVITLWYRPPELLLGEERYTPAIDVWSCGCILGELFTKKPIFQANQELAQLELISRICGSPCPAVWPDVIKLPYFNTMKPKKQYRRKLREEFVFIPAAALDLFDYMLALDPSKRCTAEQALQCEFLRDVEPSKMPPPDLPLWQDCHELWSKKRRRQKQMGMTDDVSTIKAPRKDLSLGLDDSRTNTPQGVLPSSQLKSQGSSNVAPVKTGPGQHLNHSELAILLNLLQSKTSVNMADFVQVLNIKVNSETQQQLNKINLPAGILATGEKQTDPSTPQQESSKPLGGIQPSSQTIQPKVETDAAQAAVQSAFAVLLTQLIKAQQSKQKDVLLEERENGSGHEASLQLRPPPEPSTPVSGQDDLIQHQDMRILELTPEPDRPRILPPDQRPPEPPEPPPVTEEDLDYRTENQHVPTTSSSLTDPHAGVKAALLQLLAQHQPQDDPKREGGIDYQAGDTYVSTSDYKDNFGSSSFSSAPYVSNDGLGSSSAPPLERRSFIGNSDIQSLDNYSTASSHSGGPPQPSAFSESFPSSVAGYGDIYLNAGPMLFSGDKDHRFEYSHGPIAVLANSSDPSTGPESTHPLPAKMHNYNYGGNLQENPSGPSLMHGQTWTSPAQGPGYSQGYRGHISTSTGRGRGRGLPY
Chain of Activin receptor type-1-like (Homo sapiens) (P37023 whole entry): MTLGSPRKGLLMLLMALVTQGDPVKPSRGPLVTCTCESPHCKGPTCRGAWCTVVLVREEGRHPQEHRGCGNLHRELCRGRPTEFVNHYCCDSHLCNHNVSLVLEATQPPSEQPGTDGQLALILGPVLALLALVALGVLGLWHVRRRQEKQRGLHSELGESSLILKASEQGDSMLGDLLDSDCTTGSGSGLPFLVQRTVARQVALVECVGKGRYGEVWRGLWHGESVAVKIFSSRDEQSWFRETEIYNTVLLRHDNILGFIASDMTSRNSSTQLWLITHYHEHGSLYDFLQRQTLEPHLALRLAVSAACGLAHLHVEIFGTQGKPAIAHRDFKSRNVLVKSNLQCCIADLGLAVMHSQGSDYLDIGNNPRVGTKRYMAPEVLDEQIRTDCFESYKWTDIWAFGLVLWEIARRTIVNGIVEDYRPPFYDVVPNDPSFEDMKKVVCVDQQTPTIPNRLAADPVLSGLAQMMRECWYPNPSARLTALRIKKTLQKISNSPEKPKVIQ
Chain of Serine/threonine-protein kinase 35 (Homo sapiens) (Q8TDR2 whole entry): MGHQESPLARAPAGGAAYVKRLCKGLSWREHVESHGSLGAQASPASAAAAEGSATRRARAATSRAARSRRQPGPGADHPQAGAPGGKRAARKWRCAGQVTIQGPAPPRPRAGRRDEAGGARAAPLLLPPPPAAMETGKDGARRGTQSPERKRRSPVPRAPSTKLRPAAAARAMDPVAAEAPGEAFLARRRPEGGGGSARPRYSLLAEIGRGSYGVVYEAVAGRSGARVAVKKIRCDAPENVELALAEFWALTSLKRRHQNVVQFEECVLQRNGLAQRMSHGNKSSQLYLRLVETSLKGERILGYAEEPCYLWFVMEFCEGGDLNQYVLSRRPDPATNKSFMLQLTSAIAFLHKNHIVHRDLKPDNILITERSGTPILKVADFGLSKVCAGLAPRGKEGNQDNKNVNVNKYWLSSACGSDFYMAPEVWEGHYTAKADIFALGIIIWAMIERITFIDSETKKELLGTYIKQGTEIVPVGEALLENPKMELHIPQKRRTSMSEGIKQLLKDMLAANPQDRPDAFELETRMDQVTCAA
Chain of Cyclin-dependent kinase-like 1 (Homo sapiens) (Q00532 whole entry): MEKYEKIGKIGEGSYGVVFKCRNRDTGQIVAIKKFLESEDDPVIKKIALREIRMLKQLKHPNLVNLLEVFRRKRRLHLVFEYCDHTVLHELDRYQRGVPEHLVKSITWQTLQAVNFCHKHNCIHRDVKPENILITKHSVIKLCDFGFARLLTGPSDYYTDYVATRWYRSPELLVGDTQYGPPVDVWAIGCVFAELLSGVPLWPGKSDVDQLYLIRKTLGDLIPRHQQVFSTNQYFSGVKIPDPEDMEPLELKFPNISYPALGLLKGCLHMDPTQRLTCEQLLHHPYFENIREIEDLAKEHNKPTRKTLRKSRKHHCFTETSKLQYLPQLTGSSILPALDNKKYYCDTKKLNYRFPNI
Chain of Proto-oncogene tyrosine-protein kinase receptor Ret (Homo sapiens), P07949 [M918T] (P07949 whole entry M918T): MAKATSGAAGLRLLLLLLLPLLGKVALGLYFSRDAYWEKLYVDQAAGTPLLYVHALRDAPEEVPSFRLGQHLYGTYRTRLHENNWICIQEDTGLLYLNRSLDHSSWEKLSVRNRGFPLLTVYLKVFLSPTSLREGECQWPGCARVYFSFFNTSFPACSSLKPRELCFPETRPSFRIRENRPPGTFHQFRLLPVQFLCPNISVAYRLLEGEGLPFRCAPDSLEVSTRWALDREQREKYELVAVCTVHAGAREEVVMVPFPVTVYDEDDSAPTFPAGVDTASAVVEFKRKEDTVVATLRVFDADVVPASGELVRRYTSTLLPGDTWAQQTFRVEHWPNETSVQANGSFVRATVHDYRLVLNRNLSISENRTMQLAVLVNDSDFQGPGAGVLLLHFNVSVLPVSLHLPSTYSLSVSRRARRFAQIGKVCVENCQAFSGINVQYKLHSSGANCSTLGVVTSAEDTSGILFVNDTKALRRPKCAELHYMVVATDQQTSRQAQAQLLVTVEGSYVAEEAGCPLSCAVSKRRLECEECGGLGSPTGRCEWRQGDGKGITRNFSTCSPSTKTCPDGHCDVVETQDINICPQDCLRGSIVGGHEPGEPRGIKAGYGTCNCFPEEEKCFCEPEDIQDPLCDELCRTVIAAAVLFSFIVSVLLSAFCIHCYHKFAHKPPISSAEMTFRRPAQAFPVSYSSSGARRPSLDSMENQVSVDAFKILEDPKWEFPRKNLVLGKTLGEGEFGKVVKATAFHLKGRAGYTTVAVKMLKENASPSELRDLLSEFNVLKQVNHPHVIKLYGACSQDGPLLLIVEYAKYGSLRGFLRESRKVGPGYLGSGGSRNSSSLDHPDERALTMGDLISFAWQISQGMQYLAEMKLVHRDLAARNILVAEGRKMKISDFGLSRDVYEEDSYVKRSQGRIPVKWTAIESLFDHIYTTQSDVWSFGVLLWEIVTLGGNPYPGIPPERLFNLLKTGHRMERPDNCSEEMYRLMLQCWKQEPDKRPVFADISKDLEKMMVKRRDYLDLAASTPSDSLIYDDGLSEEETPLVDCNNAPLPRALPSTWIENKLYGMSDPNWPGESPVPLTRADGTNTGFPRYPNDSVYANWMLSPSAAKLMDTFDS
Chain of Serine/threonine-protein kinase haspin (Homo sapiens) (Q8TF76 whole entry): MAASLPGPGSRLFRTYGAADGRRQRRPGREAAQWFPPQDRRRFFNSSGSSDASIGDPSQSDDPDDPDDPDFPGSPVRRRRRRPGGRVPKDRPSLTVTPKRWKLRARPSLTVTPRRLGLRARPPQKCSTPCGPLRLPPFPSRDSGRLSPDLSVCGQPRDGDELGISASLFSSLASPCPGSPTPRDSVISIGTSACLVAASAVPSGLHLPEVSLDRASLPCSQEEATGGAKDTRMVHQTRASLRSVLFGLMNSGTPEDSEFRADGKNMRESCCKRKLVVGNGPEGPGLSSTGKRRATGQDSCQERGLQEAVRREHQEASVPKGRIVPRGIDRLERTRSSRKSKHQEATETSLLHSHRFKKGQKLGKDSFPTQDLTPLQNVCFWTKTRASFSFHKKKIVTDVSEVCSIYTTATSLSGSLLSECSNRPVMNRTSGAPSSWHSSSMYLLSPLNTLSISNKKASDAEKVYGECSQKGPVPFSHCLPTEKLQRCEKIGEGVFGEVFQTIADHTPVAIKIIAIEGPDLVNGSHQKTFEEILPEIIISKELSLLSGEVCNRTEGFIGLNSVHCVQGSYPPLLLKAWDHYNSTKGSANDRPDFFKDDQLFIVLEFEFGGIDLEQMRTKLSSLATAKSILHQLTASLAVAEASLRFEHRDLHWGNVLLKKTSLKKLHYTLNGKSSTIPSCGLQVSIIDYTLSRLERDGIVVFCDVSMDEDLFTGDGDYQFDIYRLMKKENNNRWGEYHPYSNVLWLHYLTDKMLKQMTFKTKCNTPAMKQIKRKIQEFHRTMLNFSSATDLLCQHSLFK

CN1C(=O)c2sccc2N(C)c2nc(Nc3ccc(S(N)(=O)=O)cc3)ncc21
Activity [1]: 11%
Activity [2]: 100%
Activity [3]: 96%
Activity (Mus musculus [4]): Active
Activity [5]: 84%
Activity (HepG2 [6]): 4.04%
Activity [7]: 100%
Activity [8]: 14%
Activity [9]: 100%
Activity [10]: 100%
Activity [11]: 100%
Activity (HepG2 [12]): 1.54%
Activity [13]: 81%
Activity [14]: Non-Toxic
IC50 [15]: 361 nM
Activity [16]: 100%
Activity [17]: 90%
Activity [18]: 100%
Activity (Mus musculus [19]): Active
Activity [20]: 88%
Activity (Mus musculus [21]): Active
Activity [22]: 95%
Activity [23]: 21%
Activity [24]: 78%
Activity [25]: 94%
Activity (Mus musculus [26]): ~40%
Activity [27]: 11%

Reference: ChEMBL document CHEMBL5705905, “Pharmacological targeting of kinases MST1 and MST2 augments tissue repair and regeneration” (Sci Transl Med, 2016)
